One compound from PMC10392812 (Journal of the American Chemical Society, 2023) can be followed below.

The experiment concerns the target T1, EDC3 (Homo sapiens, UniProt Q96F86).
T1 sequence (Q96F86 1-508): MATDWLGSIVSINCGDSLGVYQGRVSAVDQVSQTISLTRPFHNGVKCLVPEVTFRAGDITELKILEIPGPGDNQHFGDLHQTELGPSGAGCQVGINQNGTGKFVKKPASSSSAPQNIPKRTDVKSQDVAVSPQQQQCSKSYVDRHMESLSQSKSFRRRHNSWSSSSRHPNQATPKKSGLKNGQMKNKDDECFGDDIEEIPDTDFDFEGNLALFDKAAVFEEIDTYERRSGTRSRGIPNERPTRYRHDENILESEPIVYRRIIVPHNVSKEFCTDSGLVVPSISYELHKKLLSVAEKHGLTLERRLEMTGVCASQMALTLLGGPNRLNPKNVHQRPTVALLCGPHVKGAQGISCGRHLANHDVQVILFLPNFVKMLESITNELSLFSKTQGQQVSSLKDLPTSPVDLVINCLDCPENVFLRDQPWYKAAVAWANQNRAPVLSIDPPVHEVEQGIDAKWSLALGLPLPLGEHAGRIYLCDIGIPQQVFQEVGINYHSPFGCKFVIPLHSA
Description: competitive gel-based ABPP in situ. The format is cell-based. The essentials: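 Recombinant EDC3-expressing HEK293T cells pretreated with test compound (0.1–100 µM, 2 h); lysed, and soluble proteomes labelled with HHS-465 Tyr/Lys-reactive sulfonyl-triazole probe (100 µM, 1 h, RT). CuAAC to rhodamine-azide, SDS-PAGE and in-gel fluorescence scanning. IC50 estimated from dose-dependent loss of EDC3 probe labelling; mean ± SEM, n = 3 biologically independent replicates.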

SMILES strings stand for the structures.

Consider `COc1ccc(S(=O)(=O)n2cc(CS(C)(=O)=O)nn2)cc1` [AHL-030], for which the IC50 is about 6 µM.
